The target of experiment [1] is Estrogen receptor beta (Homo sapiens) (UniProt Q92731). Description: Relative binding affinity was determined for Estrogen receptor 2 using 10 nM [3H]E2 as tracer (estradiol 100%). The method, boiled down: (§1)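 Competitive radiometric binding with purified full-length human ERα or ERβ, 10 nM [3H]estradiol tracer. Receptor–tracer complex adsorbed on hydroxylapatite. Incubation at 0 °C for 18-24 h. RBA expressed relative to estradiol = 100%. Mean of at least 2, typically 3 or more, independent determinations (±SD); coefficient of variation 0.3.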
Chain of Estrogen receptor beta (Homo sapiens) (Q92731 whole entry): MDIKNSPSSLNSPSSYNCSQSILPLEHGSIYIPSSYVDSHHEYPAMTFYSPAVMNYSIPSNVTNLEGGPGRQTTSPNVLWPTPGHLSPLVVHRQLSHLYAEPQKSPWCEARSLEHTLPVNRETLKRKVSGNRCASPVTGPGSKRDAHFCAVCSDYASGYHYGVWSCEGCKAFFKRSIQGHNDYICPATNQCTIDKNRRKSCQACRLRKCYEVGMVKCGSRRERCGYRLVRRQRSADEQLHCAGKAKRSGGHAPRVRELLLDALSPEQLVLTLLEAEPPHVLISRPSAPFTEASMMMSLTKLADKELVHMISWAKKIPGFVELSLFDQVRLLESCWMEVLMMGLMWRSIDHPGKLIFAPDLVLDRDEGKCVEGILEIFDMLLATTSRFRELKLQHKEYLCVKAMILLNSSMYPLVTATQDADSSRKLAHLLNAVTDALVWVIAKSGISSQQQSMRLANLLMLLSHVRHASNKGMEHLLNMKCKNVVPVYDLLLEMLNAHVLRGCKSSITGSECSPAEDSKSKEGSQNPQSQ

The target in experiment [2] is T1, Estrogen receptor (Homo sapiens) (UniProt P03372).
T1 sequence (whole entry): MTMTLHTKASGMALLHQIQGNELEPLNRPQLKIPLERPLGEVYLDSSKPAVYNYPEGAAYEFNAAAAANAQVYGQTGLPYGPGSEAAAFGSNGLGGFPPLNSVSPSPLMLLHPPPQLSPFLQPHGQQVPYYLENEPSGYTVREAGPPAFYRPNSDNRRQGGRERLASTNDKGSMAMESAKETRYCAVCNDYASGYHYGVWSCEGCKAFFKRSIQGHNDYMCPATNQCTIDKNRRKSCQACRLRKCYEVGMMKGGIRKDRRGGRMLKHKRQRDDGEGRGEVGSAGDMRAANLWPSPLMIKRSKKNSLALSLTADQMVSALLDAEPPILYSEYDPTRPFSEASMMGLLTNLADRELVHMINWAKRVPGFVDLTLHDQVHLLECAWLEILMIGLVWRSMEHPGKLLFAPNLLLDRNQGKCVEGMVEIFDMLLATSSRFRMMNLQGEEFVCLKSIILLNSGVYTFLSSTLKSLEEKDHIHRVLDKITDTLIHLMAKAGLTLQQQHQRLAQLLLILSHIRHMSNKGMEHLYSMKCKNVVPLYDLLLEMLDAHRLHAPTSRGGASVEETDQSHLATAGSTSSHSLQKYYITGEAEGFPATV
The experiment is described as follows: Relative binding affinity was determined for Estrogen receptor 1 using 10 nM [3H]-E2 as tracer (estradiol 100%). The method, boiled down:
as §1

The target in experiment [3] is Estrogen receptor (Homo sapiens) (UniProt Q92731+P03372). Description: RBA ratio between ERalpha and ERbeta. Type of experiment: protein assay.
Chain of Estrogen receptor (Homo sapiens) (UniProt Q92731+P03372) (Q92731 whole entry, looked up, one chain of several): as the sequence (Q92731 whole entry) above

Each structure is given as a SMILES string.

Turning to `CCc1c(-c2ccccc2)nn(-c2ccc(O)cc2)c1-c1ccc(O)cc1`, the RBA was found to be 0.8 in experiment [1] and 7 in experiment [2]. In experiment [3], the Ratio turned out to be 9.
In the same order, the values of `CCCc1c(-c2ccc(O)cc2)nn(-c2ccccc2)c1-c1ccc(O)cc1` are 0.52, 16.8 and 32.
In the same order, the values of `CCCCc1c(-c2ccc(O)cc2)nn(-c2ccc(O)cc2)c1-c1ccc(O)cc1` are 0.18, 14 and 77.
In the same order, the values of `CC(C)c1c(-c2ccc(O)cc2)nn(-c2ccccc2)c1-c1ccc(O)cc1` are 0.86, 5.6 and 6.5.
As for `Cc1c(-c2ccc(O)cc2)nn(-c2ccccc2)c1-c1ccc(O)cc1`, the RBA in experiment [1] worked out at 0.28; in experiment [2] it was 0.76. Moreover, in experiment [3], the Ratio amounted to 2.7.
For `CC(C)Cc1c(-c2ccc(O)cc2)nn(-c2ccccc2)c1-c1ccc(O)cc1`, the RBA turned out to be 1.4 in experiment [1] and 56 in experiment [2]. Further, the Ratio in experiment [3] is 40.
Taken in the same sequence, the figures for `CCc1c(-c2ccccc2)nn(-c2ccccc2)c1-c1ccc(O)cc1` were 0.06, 0.04 and 0.67.
Taken in the same sequence, the figures for `CCc1c(-c2ccc(O)cc2)nn(-c2ccc(O)cc2)c1-c1ccccc1` were 0.32, 8.9 and 28.
Taken in the same sequence, the figures for `CCCCc1c(-c2ccc(O)cc2)nn(-c2ccccc2)c1-c1ccc(O)cc1` were 0.47, 8.7 and 19.
Regarding `CCc1c(-c2ccc(O)cc2)nn(-c2ccccc2)c1-c1ccccc1`, the results for the RBA in experiment [1] and in experiment [2] were 0.61 and 2.6, respectively. The Ratio in experiment [3] came out at 4.3.
Regarding `CCCc1c(-c2ccc(O)cc2)nn(-c2ccc(O)cc2)c1-c1ccc(O)cc1`, in experiment [2], the RBA was 49.
Turning to `CCc1c(-c2ccc(O)cc2)nn(-c2ccc(O)cc2)c1-c1ccc(O)cc1`, the RBA turned out to be 0.15 in experiment [1] and 36 in experiment [2]. Further, the Ratio in experiment [3] was 240.
Taken in the same sequence, the figures for `CC(C)Cc1c(-c2ccc(O)cc2)nn(-c2ccc(O)cc2)c1-c1ccc(O)cc1` were 0.89, 75 and 84.
In the same order, the values of `CCc1c(-c2ccccc2)nn(-c2ccc(O)cc2)c1-c1ccccc1` are 1.5, 3.1 and 2.1.
For the compound `CCc1c(-c2ccc(O)cc2)nn(-c2ccccc2)c1-c1ccc(O)cc1`, the RBA in experiment [1] worked out at 1.1; in experiment [2], 31. In addition, in experiment [3], the Ratio worked out at 28.

The values above are taken from ChEMBL document CHEMBL1133562, “Pyrazole ligands: structure-affinity/activity relationships and estrogen receptor-alpha-selective agonists” (J Med Chem, 2000).
